Results published in ChEMBL document CHEMBL3259773, “Indirubin core structure of glycogen synthase kinase-3 inhibitors as novel chemotype for intervention with 5-lipoxygenase” (J Med Chem, 2014).
pEC50, pIC50: −log10 of the molar value. Calls of active or inactive are those of the source. The calls are words filed in the database; no cut-off is given here.

Tests used:
[1] = target: T1, Polyunsaturated fatty acid 5-lipoxygenase (Homo sapiens) (UniProt P09917); assay: Binding affinity to human recombinant 5-LO ATP-bindng site using ATP-agaarose column in S40 fraction of Escherichia coli
T1 sequence (whole entry): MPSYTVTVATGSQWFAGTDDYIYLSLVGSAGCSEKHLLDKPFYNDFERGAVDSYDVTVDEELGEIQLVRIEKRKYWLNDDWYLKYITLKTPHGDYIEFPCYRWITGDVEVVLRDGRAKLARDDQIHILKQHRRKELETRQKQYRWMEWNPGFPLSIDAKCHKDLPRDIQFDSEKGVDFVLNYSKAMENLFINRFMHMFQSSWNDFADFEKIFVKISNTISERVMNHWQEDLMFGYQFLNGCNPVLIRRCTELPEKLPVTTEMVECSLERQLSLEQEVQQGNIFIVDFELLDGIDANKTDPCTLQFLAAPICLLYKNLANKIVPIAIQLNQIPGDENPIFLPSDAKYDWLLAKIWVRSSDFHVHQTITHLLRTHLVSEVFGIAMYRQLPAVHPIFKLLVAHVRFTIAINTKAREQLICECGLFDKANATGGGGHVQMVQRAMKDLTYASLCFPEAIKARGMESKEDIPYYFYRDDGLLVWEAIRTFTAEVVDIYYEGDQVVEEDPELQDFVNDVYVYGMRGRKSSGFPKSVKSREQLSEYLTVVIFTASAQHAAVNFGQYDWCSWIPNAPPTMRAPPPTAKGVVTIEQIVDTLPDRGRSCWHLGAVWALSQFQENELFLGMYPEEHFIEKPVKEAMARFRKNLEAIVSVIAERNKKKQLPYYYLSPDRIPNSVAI
In short: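 E. coli S40 fraction (40,000 × g supernatant) bound to ATP-agarose for 10 min at 4 °C. Pellets washed 3× with PBS-1 mM EDTA, then exposed to vehicle (0.1% DMSO) or compound for 30 min at 4 °C. Eluates and pellet-bound 5-LO resolved by SDS-PAGE and Western blot. Representative of three experiments.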

[2] = target: T1, Polyunsaturated fatty acid 5-lipoxygenase (Homo sapiens); assay: Inhibition of human recombinant 5-LO assessed as product formation at 3 uM by cell-free assay relative to control; values are per cent of control
[3] = target: T1, Polyunsaturated fatty acid 5-lipoxygenase (Homo sapiens); assay: Inhibition of 5-LO in human neutrophils assessed as product formation at 3 uM by cell-intact assay relative to control in presence of 2.5 uM A23187 ionophore; values are per cent of control
[4] = target: T2, Polyunsaturated fatty acid 5-lipoxygenase (Homo sapiens, UniProt P09917); assay: Inhibition of human recombinant 5-LO assessed as product formation by cell-free assay relative to control
T2 sequence (P09917 whole entry): T1 sequence (whole entry)
In short: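 Partially purified human recombinant 5-LO (ATP-agarose eluate, 0.5–2 μg) in PBS-EDTA with 1 mM ATP. Preincubated with vehicle or compound 10 min at 4 °C, prewarmed 30 s at 37 °C, then started with 2 mM CaCl2 and 20 μM AA. Products analysed by HPLC. Means ± SE, n = 3 or 4; IC50 by sigmoidal variable-slope fit.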

[5] = target: T2, Polyunsaturated fatty acid 5-lipoxygenase; assay: Inhibition of 5-LO in human neutrophils assessed as product formation by cell-intact assay relative to control in presence of 2.5 uM A23187 ionophore
In short: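 Intact human neutrophils, 5 × 10^6 cells/mL, stimulated with 2.5 μM A23187. 5-LO products analysed by HPLC or UPLC–MS/MS and expressed relative to DMSO vehicle control. Means ± SE, n = 3 or 4; IC50 from sigmoidal variable-slope fit.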

[6] = target: T2, Polyunsaturated fatty acid 5-lipoxygenase; assay: Inhibition of 5-LO in human neutrophils assessed as product formation by cell-intact assay relative to control in presence of 20 uM A23187/AA ionophore
In short: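 Intact human neutrophils, 5 × 10^6 cells/mL, stimulated with 2.5 μM A23187 plus 20 μM exogenous AA. 5-LO products quantified by HPLC or UPLC–MS/MS relative to vehicle control. IC50 from sigmoidal variable-slope fit, means ± SE, n = 3.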

[7] = target: T3, Prostaglandin G/H synthase 1 (Ovis aries) (UniProt P05979); assay: Inhibition of ovine COX1 using arachidonic acid at 10 uM after 5 mins by HPLC analysis
T3 sequence (whole entry): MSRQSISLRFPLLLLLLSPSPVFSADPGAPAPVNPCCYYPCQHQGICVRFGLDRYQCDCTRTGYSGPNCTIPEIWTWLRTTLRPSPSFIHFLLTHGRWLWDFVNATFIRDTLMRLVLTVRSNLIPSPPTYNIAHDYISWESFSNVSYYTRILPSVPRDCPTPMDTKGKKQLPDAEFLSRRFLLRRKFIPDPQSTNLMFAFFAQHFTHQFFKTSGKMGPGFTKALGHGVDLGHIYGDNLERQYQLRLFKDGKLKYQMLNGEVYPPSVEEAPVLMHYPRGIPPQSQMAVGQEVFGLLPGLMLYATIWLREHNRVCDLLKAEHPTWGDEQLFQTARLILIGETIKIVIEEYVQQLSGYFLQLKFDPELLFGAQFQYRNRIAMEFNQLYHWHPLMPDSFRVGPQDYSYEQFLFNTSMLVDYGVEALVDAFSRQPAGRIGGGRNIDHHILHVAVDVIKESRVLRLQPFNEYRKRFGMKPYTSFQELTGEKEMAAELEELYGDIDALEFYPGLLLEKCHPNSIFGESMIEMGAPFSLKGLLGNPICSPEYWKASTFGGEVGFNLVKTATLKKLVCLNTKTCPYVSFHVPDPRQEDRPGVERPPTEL
In short: (§1)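 Enzyme (ovine COX-1) or A549 microsomal preparation (human mPGES-1) given compound or reference inhibitor 10 min before reaction start. Activity expressed as % of 0.1% DMSO vehicle control, read-outs 12-HHT (COX-1) and PGE2 (mPGES-1). Means ± SE, n = 3.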

SH-SY5Y = assay: Anticancer activity against human SH-SY5Y cells assessed as reduction in cell viability; assay type: functional, cell-based
[8] = target: T4, Prostaglandin E synthase (Homo sapiens) (UniProt O14684); assay: Inhibition of human mPGES1 from human A549 cells assessed as PGE2 at 10 uM after 15 mins by HPLC; assay type: cell-based; in short: as §1
T4 sequence (whole entry): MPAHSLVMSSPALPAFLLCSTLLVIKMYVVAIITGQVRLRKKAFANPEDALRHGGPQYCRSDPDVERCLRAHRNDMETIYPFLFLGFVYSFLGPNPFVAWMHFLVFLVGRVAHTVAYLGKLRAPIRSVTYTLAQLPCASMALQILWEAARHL

[9] = Inhibition of pig brain GSK3 using YRRAAVPPSPSLSRHSSPHQSpEDEEE substrate by cell-free assay; set-up: species or system Sus scrofa

| residual activity [2] [%] | residual activity [3] [%] | SMILES | also measured |
| --- | --- | --- | --- |
| 97.7 | 122 | CN1C(=O)/C(=C2\Nc3ccccc3\C2=N/O)c2cccc(Br)c21 | Activity [1]: inactive |
| 62.3 | 51.1 | O=C1Nc2ccc(Br)cc2/C1=C1/Nc2ccccc2/C1=N\O [INDIRUBIN 2] | pIC50 [4]: 5.25; pIC50 [5]: 5.59; pIC50 [6]: 5.48 |
| 79.2 | 112 | CC(=O)O/N=C1/C(=C2/C(=O)Nc3c(Br)cccc32)Nc2ccccc21 | – |
| 68.9 | 43 | O=C1Nc2c(Br)cccc2/C1=C1/Nc2ccccc2/C1=N\O | pIC50 [4]: 5.24; pIC50 [5]: 5.77; pIC50 [6]: 5.44; pEC50 (SH-SY5Y): 5.10 |
| 77.1 | 123 | O=C1Nc2c(Br)cccc2/C1=C1/Nc2cc(C(=O)O)ccc2/C1=N\O | – |
| 82.9 | 120 | CO/N=C1/C(=C2/C(=O)Nc3c(Br)cccc32)Nc2ccccc21 | – |
| 85.4 | 110 | O=C1Nc2c(Br)cccc2/C1=C1/Nc2ccccc2C1=O | – |
| 58.1 | 50.4 | O=C1Nc2c(F)cccc2/C1=C1/Nc2ccccc2/C1=N\O | pIC50 [4]: 5.43; pIC50 [5]: 5.30; pIC50 [6]: 5.48 |
| 68 | 92.6 | O=C1Nc2c(cccc2C(F)(F)F)/C1=C1/Nc2ccccc2/C1=N\O | – |
| 72.8 | 99.1 | COC(=O)c1ccc2c(c1)C(=N\O)/C(=C1/C(=O)Nc3c(Br)cccc31)N2 | – |
| 65.8 | 67.4 | O=C1Nc2c(Cl)cccc2/C1=C1/Nc2ccccc2/C1=N\O | pIC50 [4]: 5.31; pIC50 [5]: 5.31; pIC50 [6]: 5.51 |

Second part, the molecule before the results:

| SMILES | residual activity [2] [%] | residual activity [3] [%] | also measured |
| --- | --- | --- | --- |
| O=C1Nc2cc(Br)ccc2/C1=C1/Nc2ccccc2/C1=N\OCCN1CCN(CCO)CC1 | 89.3 | 119 | – |
| CN(CCO/N=C1/C(=C2/C(=O)Nc3cc(Br)ccc32)Nc2ccccc21)CC(O)CO (configuration not stated) | 71.5 | 87 | – |
| COc1ccc2c(c1)c(CC(=O)O)c(C)n2C(=O)c1ccc(Cl)cc1 | – | – | inhibition [7]: Active |
| O=C1Nc2c(Br)cccc2/C1=C1/Nc2cc(C(=O)O)ccc2C1=O | 80 | 105 | – |
| CN1CCN(CCO/N=C2/C(=C3/C(=O)Nc4cc(Br)ccc43)Nc3ccccc32)CC1 | 82.1 | 91.1 | – |
| O=C1Nc2cc(Br)ccc2/C1=C1/Nc2ccccc2/C1=N\OCCN1CCCC1 | 75.1 | 127 | – |
| O=C1Nc2cc(Br)ccc2/C1=C1/Nc2ccccc2/C1=N\OCCO | 88.3 | 81.5 | – |
| CC(C)c1ccc2c(c1)c(SC(C)(C)C)c(CC(C)(C)C(=O)O)n2Cc1ccc(Cl)cc1 | – | – | inhibition [8]: Active |
| CC(c1cc2ccccc2s1)N(O)C(N)=O (configuration not stated) | – | 37.9 | – |
| O=Nc1c(-c2c(O)[nH]c3ccccc23)[nH]c2cc(Br)ccc12 | 43.9 | 111 | – |
| O=C1Nc2cc(Br)ccc2/C1=C1/Nc2ccccc2/C1=N\OCC(O)CO (configuration not stated) | 58 | 77.7 | – |
| O=Nc1c(-c2c(O)[nH]c3ccccc23)[nH]c2ccccc12 [INDIRUBIN-3-MONOXIME] | 78.4 | 92.2 | pIC50 [4]: 4.82; pIC50 [5]: 4.95; pIC50 [6]: 5.09; pIC50 [9]: 7.66 |
| O=C1Nc2c(Br)cccc2/C1=C1/Nc2ccc(/C=N/O)cc2C1=O | 80 | 95.1 | – |
| O=C1Nc2cc(Br)ccc2/C1=C1/Nc2ccccc2/C1=N\OCCN1CCOCC1 | 60.3 | 62.7 | – |
| O=C1Nc2cc(Br)ccc2/C1=C1/Nc2ccccc2/C1=N\OCCN1CCNCC1 | 76.2 | 64.7 | – |
